The subject of assay [1] is HepG2. The experiment in a line: Induction of apoptosis in human HepG2 cells assessed as late apoptotic cells at 0.125 uM after 48 hrs by […] (reference value: 3.36%). The class given is functional.
Another assay deals with HT-29. The experiment in a line: Antiproliferative activity against human HT-29 cells after 72 hrs by MTT assay. The class given is functional, cell-based. The note with it: HT-29, 72 h. Summed up: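 MTT assay. Cells were seeded and grown 24 h at 37 °C in 5% CO2, then exposed to compound or left untreated for 72 h. MTT (5 mg/mL stock) was added for 4 h and the formazan dissolved in DMSO. OD was read at 570 nm. IC50 is the concentration giving 50% growth inhibition, reported as mean ± SD of three independent experiments. Vehicle reference was 0.1% DMSO.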
For orientation: Tetrazolium dyes change colour on reduction, which living cells bring about.

For assay [2], the system named is HepG2. Nature of the assay: Induction of apoptosis in human HepG2 cells assessed as early apoptotic cells at 0.125 uM after 48 hrs in presence of hemoglobin by Annexin V-APC/7-AAD staining based flow cytometry (reference value: 3.18%). Type of assay: functional. For orientation: Flow cytometry measures light scatter and fluorescence of single cells or particles in a stream.

The subject of assay [3] is HepG2. Nature of the assay: Cell cycle arrest in human HepG2 cells assessed as S phase accumulation at 0.25 uM after 48 hrs in presence of hemoglobin by propidium iodide staining based flow cytometry (reference value: 36.40%). The class given is functional.
Assay [4] concerns HepG2. Nature of the assay: Cell cycle arrest in human HepG2 cells assessed as S phase accumulation at 0.0625 uM after 48 hrs by propidium iodide staining based flow cytometry (reference value: 43.88%). The class given is functional. The procedure, abridged: (§1)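 HepG-2 cells were plated and grown 24 h at 37 °C, then treated 48 h at 0, 0.0625, 0.125 or 0.25 µM, with 0.1% DMSO as control. Cells were fixed overnight in 70% ethanol at 4 °C, treated with RNase A and stained with propidium iodide. DNA content was measured by flow cytometry to give cell-cycle phase distribution.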

Assay [5] concerns HepG2. Nature of the assay: Downregulation of HO-2 expression in human HepG2 cells after 24 hrs by protein array assay. Type of assay: functional, cell-based. The procedure, abridged: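 Lysates from HepG-2 cells treated 24 h were incubated overnight at 4 °C on a membrane array of 35 apoptosis-related proteins. A biotinylated detection antibody cocktail was then applied for 1 h at room temperature. Relative expression was read from chemiluminescent spots by densitometry.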

Assay [6] concerns HepG2. The experiment in a line: Cell cycle arrest in human HepG2 cells assessed as G2 phase accumulation at 0.25 uM after 48 hrs in presence of hemoglobin by propidium iodide staining based flow cytometry (reference value: 10.67%). The class given is functional.
For assay [7], the system named is HepG2. Nature of the assay: Cell cycle arrest in human HepG2 cells assessed as G2 phase accumulation at 0.125 uM after 48 hrs by propidium iodide staining based flow cytometry (reference value: 23.38%). Type of assay: functional. The procedure, abridged: as §1

pIC50: −log10 of the molar value. The source made the active and inactive calls. The rule behind the calls is not given here.

`C[C@H]1CCC/C=C/[C@@H]2C[C@H](OC(=O)CCCC(=O)OCCOc3no[n+]([O-])c3S(=O)(=O)c3ccccc3)C[C@H]2[C@H](OC(=O)CCCC(=O)OCCOc2no[n+]([O-])c2S(=O)(=O)c2ccccc2)/C=C/C(=O)O1`: the Activity is listed as 21.42% with HepG2 [1]; 3.49% in the assay on HepG2 [2]; 22.37% in the assay on HepG2 [3]; 48.2% in the assay with HepG2 [4]; 5.3% with HepG2 [6]; 17% in the assay on HepG2 [7]. Further, the pIC50 (as a rule, −log10 of the IC50, conventionally taken in molar units) in the assay on HT-29 is 6.80. Also, the outcome in the assay with HepG2 [5] was Active.

The values above are taken from ChEMBL document CHEMBL4138082 (Eur J Med Chem, 2017).
